The values below come from ChEMBL document CHEMBL1629471, “Synthesis of (S)-(+)-decursin and its analogues as potent inhibitors of melanin formation in B16 murine melanoma cells” (Eur J Med Chem, 2010).

For data set [1], the system named is B16-F10. As to the kind of experiment: Inhibition of melanin production in mouse B16F10 cells at 100 uM after 2 days. The format is functional. Particulars: B16-F10, 48 h. The essentials:
(§1)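 Extracellular melanin release: B16 murine melanoma cells seeded at 1×10^5 per well overnight, then alpha-MSH added with or without compound in phenol red-free DMEM for 2 d. Melanin in the medium quantified by absorbance at 405 nm. Cells were maintained in DMEM with 10% heat-inactivated FBS and 1% penicillin-streptomycin at 37 °C, 5% CO2.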

Data set [2] can be described thus: Cytotoxicity against mouse B16F10 cells assessed as cell viability after 24 hrs by MTT assay. Also on record: concentration or dose not given beside the values. The class given is cell-based, B16-F10. The method in brief:
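B16 murine melanoma cells (DMEM, 10% heat-inactivated FBS, 1% penicillin-streptomycin, 5% CO2, 37 °C) exposed to compounds or no compound for 24 h. MTT (5 mg/ml in PBS) added, 3 h at 37 °C, formazan dissolved in DMSO, absorbance read at 570 nm.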
In general terms: Tetrazolium dyes change colour on reduction, which living cells bring about.

The test system of data set [3] is B16-F10. As to the kind of experiment: Inhibition of melanin production in mouse B16F10 cells at 500 uM after 2 days. The format is functional. Particulars: B16-F10, 48 h. The essentials: as §1

Take `C=C(C)C(=O)O[C@H]1Cc2cc3ccc(=O)oc3cc2OC1(C)C`: the inhibition – broadly, the relative decrease from the control value, in per cent – at 100 µM in the data set on B16-F10 [1] worked out at 58.1%. Also, the cytotoxicity (% decrease in viability) at 24 h in data set [2] was determined as 58.4%.
For `CC/C=C/C(=O)O[C@H]1Cc2cc3ccc(=O)oc3cc2OC1(C)C` the same measures were 79.4% and 39.5%.
For `C=CCC(=O)O[C@H]1Cc2cc3ccc(=O)oc3cc2OC1(C)C` the same measures were -8.1% and 0.6%.
As to `C=CCCC(=O)O[C@H]1Cc2cc3ccc(=O)oc3cc2OC1(C)C`, in the data set on B16-F10 [1], the inhibition at 100 µM was found to be 36.4%. In addition, the cytotoxicity (% decrease in viability) at 24 h in data set [2] was -0.4%.
Turning to `CC(=O)O[C@H]1Cc2cc3ccc(=O)oc3cc2OC1(C)C`, the inhibition at 100 µM with B16-F10 [1] was -5.7%. Besides, the cytotoxicity (% decrease in viability) at 24 h in data set [2] was 3.7%.
For `CC1(C)Oc2cc3oc(=O)ccc3cc2C[C@@H]1OC(=O)/C=C/c1cccc(O)c1` the same measures were 73.8% and 47.9%.
For `CCCCC(=O)O[C@H]1Cc2cc3ccc(=O)oc3cc2OC1(C)C` the same measures were 76.5% and 10.4%.
For `CCCCCCCCCC(=O)O[C@H]1Cc2cc3ccc(=O)oc3cc2OC1(C)C` the same measures were 79.3% and 28.2%.
As for `CC1(C)Oc2cc3oc(=O)ccc3cc2C[C@@H]1OC(=O)/C=C/c1cccnc1`, in the data set on B16-F10 [1], the inhibition at 100 µM was found to be 53.5%. The cytotoxicity (% decrease in viability) at 24 h in data set [2] stood at 5%.
In the case of `CC1(C)Oc2cc3oc(=O)ccc3cc2C[C@@H]1OC(=O)/C=C/c1cccs1`, the inhibition at 100 µM with B16-F10 [1] is 71.6%. Further, in data set [2], the cytotoxicity (% decrease in viability) at 24 h was -15.4%.
For `CC1(C)Oc2cc3oc(=O)ccc3cc2C[C@@H]1OC(=O)/C=C/c1ccco1` the same measures were 33% and -1.4%.
For `COc1ccccc1/C=C/C(=O)O[C@H]1Cc2cc3ccc(=O)oc3cc2OC1(C)C` the same measures were 63.7% and -5.1%.
For `CC1(C)Oc2cc3oc(=O)ccc3cc2C[C@@H]1OC(=O)/C=C/c1ccccc1O` the same measures were 76.8% and 74.2%.
For `CC(=O)Oc1ccccc1/C=C/C(=O)O[C@H]1Cc2cc3ccc(=O)oc3cc2OC1(C)C`, the inhibition at 100 µM in the data set with B16-F10 [1] was 65.9%. Moreover, the cytotoxicity (% decrease in viability) at 24 h in data set [2] amounted to 63.1%.
For `COc1cccc(/C=C/C(=O)O[C@H]2Cc3cc4ccc(=O)oc4cc3OC2(C)C)c1` the same measures were 37.9% and 14.5%.
For `CC(=O)Oc1cccc(/C=C/C(=O)O[C@H]2Cc3cc4ccc(=O)oc4cc3OC2(C)C)c1` the same measures were 80.7% and 31.4%.
For `COc1ccc(/C=C/C(=O)O[C@H]2Cc3cc4ccc(=O)oc4cc3OC2(C)C)cc1` the same measures were 40.3% and -3.5%.
`CC1(C)Oc2cc3oc(=O)ccc3cc2C[C@@H]1OC(=O)/C=C/c1ccc(O)cc1`: the inhibition at 100 µM with B16-F10 [1] was determined as 66.4%. Besides, the cytotoxicity (% decrease in viability) at 24 h in data set [2] worked out at 65.8%.
With `CC(=O)Oc1ccc(/C=C/C(=O)O[C@H]2Cc3cc4ccc(=O)oc4cc3OC2(C)C)cc1`, the inhibition at 100 µM with B16-F10 [1] was 76.1%. Besides, the cytotoxicity (% decrease in viability) at 24 h in data set [2] came to 58%.
For `COc1ccc(/C=C/C(=O)O[C@H]2Cc3cc4ccc(=O)oc4cc3OC2(C)C)cc1OC` the same measures were 42.4% and -1.4%.
For `CC1(C)Oc2cc3oc(=O)ccc3cc2C[C@@H]1OC(=O)/C=C/c1ccc(O)c(O)c1`, the inhibition at 100 µM in the data set on B16-F10 [1] was found to be 43.5%. Moreover, the cytotoxicity (% decrease in viability) at 24 h in data set [2] amounted to 67.6%.
For `CC(=O)Oc1ccc(/C=C/C(=O)O[C@H]2Cc3cc4ccc(=O)oc4cc3OC2(C)C)cc1OC(C)=O` the same measures were 30.7% and 49.4%.
For `COc1cc(/C=C/C(=O)O[C@H]2Cc3cc4ccc(=O)oc4cc3OC2(C)C)cc(OC)c1OC` the same measures were 18.8% and 4.1%.
`CC1(C)Oc2cc3oc(=O)ccc3cc2C[C@@H]1OC(=O)/C=C/c1cc(O)c(O)c(O)c1`: the inhibition at 100 µM in the data set on B16-F10 [1] was found to be 59.2%. In data set [2], the cytotoxicity (% decrease in viability) at 24 h worked out at 42.9%.
For `CC(=O)Oc1cc(/C=C/C(=O)O[C@H]2Cc3cc4ccc(=O)oc4cc3OC2(C)C)cc(OC(C)=O)c1OC(C)=O` the same measures were 35.4% and 54.8%.
For `CC1(C)Oc2cc3oc(=O)ccc3cc2C[C@@H]1OC(=O)CCc1ccccc1` the same measures were 62.8% and -0.6%.
For `COc1ccccc1CCC(=O)O[C@H]1Cc2cc3ccc(=O)oc3cc2OC1(C)C` the same measures were 68.9% and 6.1%.
In the case of `OC[C@H]1O[C@@H](Oc2ccc(O)cc2)[C@H](O)[C@@H](O)[C@@H]1O` [ARBUTIN], the cytotoxicity (% decrease in viability) at 24 h in data set [2] is -6.2%. The inhibition at 500 µM in the data set with B16-F10 [3] stood at 41%.
For the molecule `C/C=C(/C)C(=O)O[C@H]1Cc2cc3ccc(=O)oc3cc2OC1(C)C` [DECURSINOL ANGELATE], the inhibition at 100 µM with B16-F10 [1] is 74.5%. The cytotoxicity (% decrease in viability) at 24 h in data set [2] is -2.4%.
For `C/C=C(\C)C(=O)O[C@H]1Cc2cc3ccc(=O)oc3cc2OC1(C)C` [DECURSINOL TIGLATE] the same measures were 71.5% and 16.4%.
For `CC1(C)Oc2cc3oc(=O)ccc3cc2C[C@@H]1O` [DECURSINOL] the same measures were 12.2% and 1.4%.
For the molecule `CC(C)=CC(=O)O[C@H]1Cc2cc3ccc(=O)oc3cc2OC1(C)C` [DECURSIN], the inhibition at 100 µM in the data set with B16-F10 [1] was determined as 71%. For the same molecule, the cytotoxicity (% decrease in viability) at 24 h in data set [2] was -9.7%.
For `CC1(C)Oc2cc3oc(=O)ccc3cc2C[C@@H]1OC(=O)/C=C/c1ccccc1` [DIHYDROPYRANOCOUMARIN D2] the same measures were 72.1% and 0.8%.
For `CC1(C)Oc2cc3oc(=O)ccc3cc2C[C@@H]1OC/C=C/c1ccccc1` [PROGERININ] the same measures were 33.8% and -12.5%.
